Compound activity as filed in PubChem.
Compounds with a hit are over-represented: about 2.1% of the library has one in this group of screens.
EBI2 block = EBI2 (human) antagonism | EBI2 beta-arrestin recruitment, luminescence, 7a,25-OHC stimulated | 0.81% of 360,000 active | inhibition, % at 5 µM | P32249; in the data active = inhibition above about 38%;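 also: enzyme fragment complementation signal reports receptor beta-arrestin coupling in cells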
APJ antag = blocks the human apelin receptor APJ; inhibition, % at 20 µM; P35414; CHO-K1 APJ beta-arrestin complementation, luminescence; 0.32% of 330,000 active;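 active = inhibition above about 40% at 20 µM, limit read from the data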;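 also: cells challenged with 10 nM apelin-13 agonist together with compound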
m5-HT2A agonist = activates the mouse 5-HT2A serotonin receptor; P35363; activation, % at 7.6 µM; 0.66% of 360,000 active; CHO-K1 mHTR2A beta-arrestin complementation, luminescence; percent of 30 µM serotonin response; AID 624169;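 active = activation above a run cutoff, the mean activation of all tested compounds plus 3 SD, cut at about 14% in these data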
CXCR6 inh = inhibitors of human CXCR6 receptor; O00574; CHO-K1 PathHunter CXCR6 beta-arrestin, luminescence; inhibition, % at 20 µM; 0.36% of 360,000 active; in the data active = inhibition above about 34%, passing the limit was not always enough;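 also: antagonist mode with CXCL16 agonist at 10 nM final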
Target sequence (O00574 whole entry, looked up): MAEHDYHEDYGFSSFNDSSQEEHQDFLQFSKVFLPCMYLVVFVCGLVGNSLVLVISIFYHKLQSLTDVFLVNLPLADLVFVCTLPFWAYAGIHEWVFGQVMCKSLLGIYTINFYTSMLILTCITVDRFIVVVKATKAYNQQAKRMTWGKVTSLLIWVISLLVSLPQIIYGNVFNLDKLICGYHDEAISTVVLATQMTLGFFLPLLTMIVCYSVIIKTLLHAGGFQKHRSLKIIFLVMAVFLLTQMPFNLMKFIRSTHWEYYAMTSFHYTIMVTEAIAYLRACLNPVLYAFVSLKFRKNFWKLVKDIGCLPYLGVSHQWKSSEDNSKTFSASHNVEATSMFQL
CCR6 antagonist = antagonists of human CCR6 receptor | CHO-K1 CCR6 PathHunter beta-arrestin, luminescence, CCL20-stimulated | inhibition, % at 20 µM | 0.49% of 340,000 active;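 active = compounds whose inhibition of the agonist-driven luminescence signal at 20 µM reaches about 50%, limit read from the data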;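 also: cells stimulated with CCL20 at 14 nM final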
APJ agonist = APJ receptor agonism; CHO-K1 APJ PathHunter beta-arrestin, luminescence; 0% DMSO wells, 100% apelin; activation, % at 20 µM; 0.11% of 330,000 active; P35414;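 active = activation more than six SD over the plate average, tested at 20 µM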
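Assay system – PathHunter CHO-K1 APJ (AGTRL-1) beta-arrestin reporter cells · Compound – one dose, 20 µM compound, 1% DMSO · Timing – compound 90 min 25 °C, reagent 1 h · Measured by – luminescence from split beta-galactosidase complementation, Galacton Star/Emerald II substrate · Measure – beta-arrestin recruitment to APJ as agonist activity, luminescent signal · Benchmarks – DMSO vs Apelin-13 10 nM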
APJ ag confirm = confirmation of human APJ apelin receptor agonists; 10% of 310 active; shares compounds with APJ agonist; activation, % at 20 µM; CHO-K1 APJ PathHunter beta-arrestin, luminescence;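 active = activation above 40%, taking the highest of four retests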
Large screens that a line does not name were inactive (follow-up assays come after a bar, where shown).

CCOc1cc([N+](=O)[O-])cc2c1C(=O)Nc1ccccc1O2	APJ agonist 14 | APJ ag confirm inactive
N#Cc1c2ccc([N+](=O)[O-])cc2[n+]([O-])n1-c1ccccc1	APJ agonist 13 (no result: CCR6 antagonist) | APJ ag confirm inactive
Cc1ccc(S(=O)(=O)N2C[C@H]3[C@H]4C(=O)N(Cc5ccccc5)C(=O)[C@H]4CC(=O)[C@H]3[C@@H]2c2ccccc2F)cc1	none (no result: APJ antag, CCR6 antagonist, APJ agonist)
Cc1cc(C)n2nc(SCC(=O)Nc3c(C)nn(-c4ccccc4)c3C)nc2n1	APJ agonist 39 | APJ ag confirm inactive
CCOC(=O)/C(C#N)=C/c1c(Oc2cccc(C)c2)nc2ccccn2c1=O	none
O=C(Nc1ccncc1)c1cc2ccccc2cc1O	APJ agonist 47 | APJ ag confirm inactive
Cc1cc(C)c2nc(C)cc(N/N=C/c3ccc(O)cc3)c2c1	APJ agonist 42 | APJ ag confirm inactive
O=C(COc1cccc2ccccc12)Nc1cc(Cl)ccc1C(=O)O	none
S=C(Nc1ccc(Oc2ccccc2)cc1)NC1CCCCCC1	none (no result: APJ antag, APJ agonist)
O=C(Nc1ccc2c(c1)OCCO2)C(c1ccnc2ccccc12)n1c(=O)c(-c2ccco2)nc2ccccc21 (stereo not given)	none (no result: APJ antag, CXCR6 inh, CCR6 antagonist, APJ agonist)
CCOC(=O)c1c(C)[nH]c(C(=O)OCC(=O)Nc2sccc2C(N)=O)c1C	APJ agonist 32 | APJ ag confirm inactive
Cc1noc(C)c1NC(=O)N(C)C[C@H]1Oc2ccc(NS(=O)(=O)c3c(C)noc3C)cc2C(=O)N([C@H](C)CO)C[C@@H]1C	none
CCOc1ccccc1N1C(=O)CC(Sc2n[nH]c(-c3ccccc3)n2)C1=O (stereo not given)	CCR6 antagonist 70
Cc1ccc(S(=O)(=O)N2CCN(C)CC2)c2nsnc12	none
Cc1ccc(CONS(=O)(=O)c2cc(C)ccc2C)cc1	none
Cc1ccc(O)c(C2=NNC(c3ccc(Cl)cc3)C2)c1 (stereo not given)	APJ antag 70
CN1CCC(=NNC(=O)C(=O)Nc2ccc(F)cc2)CC1	none
CC(c1nccs1)N(C)C(=O)CCc1nnc(CCc2ccccc2)o1 (stereo not given)	none
COc1ccc(OCC(=O)Nc2ccc(S(=O)(=O)Nc3nc(C)cc(C)n3)cc2)cc1	none
COc1ccc(NS(=O)(=O)c2cn(C)cn2)cc1	none
O=C(NCc1ccccn1)C1CC(c2ccccc2Cl)=NO1 (stereo not given)	m5-HT2A agonist 15
CC[C@]12c3[nH]c4ccccc4c3CCN1C(=O)C(CC(=O)NCCN1CCOCC1)C[C@@H]2C(=O)N1CCN(C(=O)c2ccco2)CC1 (stereo not given in full)	none
O=C(COC(=O)/C=C/c1ccc(OC(F)F)cc1)NCCN1C(=O)CSC1=O	none
COc1cc(C(=O)O/N=C(\N)Cc2ccc([N+](=O)[O-])cc2)cc(OC)c1OC	none
O=C(Nc1ccc(N2CCN(C(=O)c3ccco3)CC2)c(Cl)c1)c1cc2ccccc2o1	APJ agonist 17 | APJ ag confirm inactive
CCOc1ccc2[nH]c(=O)c(CN(Cc3ccco3)C(CC)c3nnnn3Cc3ccccc3)cc2c1 (stereo not given)	APJ agonist 76 | APJ ag confirm inactive
CCC1CCCCN1S(=O)(=O)c1ccc(NC(=O)c2ccncc2)cc1 (stereo not given)	none
CCOc1cc2[nH]c(=S)n(CCN3CCCCC3CC)c(=O)c2cc1OCC (stereo not given)	APJ agonist 78 | APJ ag confirm inactive
COc1ccc(-n2c(Cc3cc(=O)[nH]c(=O)[nH]3)nnc2SCC(=O)Nc2cc(C(F)(F)F)ccc2Cl)cc1	none
c1ccc(-c2c(-c3ccccc3)n(Cc3ccco3)c3ncnc(NCCCn4ccnc4)c23)cc1	none
O=C1C(Cl)=C(Nc2ccc3cn[nH]c3c2)C(=O)c2ccccc21	CXCR6 inh 56.4, CCR6 antagonist 78.2 (no result: APJ antag, APJ agonist)
CC1CCN(C(=O)CSCC(=O)Nc2nc(-c3cccs3)cs2)CC1	none
CCOc1ccc2nc3cc(NCc4ccc(OC)cc4)ccc3c(N)c2c1	APJ agonist 30 | APJ ag confirm inactive
O=C(NC(=S)NC1CCSC1=O)c1ccccc1Cl (stereo not given)	none
COc1cc2nc(N3CCN(c4cc(C)ccc4C)CC3)nc(N)c2cc1OC	APJ agonist 20 | APJ ag confirm inactive
CCc1nc2ccc(C(=O)N3CCN(S(=O)(=O)CC)CC3)cn2c1N(C)CCC(C)C	none (no result: APJ antag, CCR6 antagonist, APJ agonist)
Cc1cc(F)ccc1S(=O)(=O)N1CCCCC1CCNC(=O)C(=O)NCCN1CCOCC1 (stereo not given)	none
CCOC(=O)C1CCCN(C(=O)Cn2sc3nc(C)cc(C)c3c2=O)C1 (stereo not given)	CCR6 antagonist 67
CCCCCCc1cc2cc(-c3nnc(-c4cc(OC)c(OC)c(OC)c4)o3)c(=O)oc2cc1O	APJ agonist 16 (no result: EBI2 block, m5-HT2A agonist, CXCR6 inh) | APJ ag confirm 54
O=C(N=Nc1c(O)[nH]c2ccc([N+](=O)[O-])cc12)c1cc(-c2ccccc2Cl)nc2ccccc12	CCR6 antagonist 64.9
Cc1ccc(Oc2cnc3ccccc3n2)cc1	none
CCOc1cc2[nH]c(=S)n(CCCC(=O)NCc3ccccn3)c(=O)c2cc1OCC	APJ agonist 118 | APJ ag confirm inactive
CCN(CC)CCNC(=O)c1cc(-c2cccnc2)nc2ccc(S(=O)(=O)N3CCC(C)CC3)cc12	APJ agonist 52 | APJ ag confirm inactive
Cc1ccc(/C=N/NS(=O)(=O)c2ccccc2)o1	none
COc1ccc(C(=O)O/N=C(\N)Cc2ccc(Cl)cc2)cc1OC	APJ agonist 12 | APJ ag confirm inactive
Cc1cccc(C(=O)Nc2scc(-c3ccc(Br)cc3)c2C(=O)O)c1	none
CC(=O)c1c(C)[nH]c(C(=O)OCC(=O)Nc2cc(Cl)ccc2[N+](=O)[O-])c1C	APJ agonist 17 | APJ ag confirm inactive
COc1ccccc1C/C(N)=N/OC(=O)c1cccc([N+](=O)[O-])c1	APJ agonist 11 | APJ ag confirm inactive
Brc1cccc(CN2CCCCCCC2)c1	none
COc1ccc(NS(=O)(=O)c2ccc(Br)s2)cc1OC	none
CC1=C/C(=N\OS(=O)(=O)c2ccccc2)C(C)=CC1=O	APJ agonist 109 | APJ ag confirm 86
CCCCCNC(=O)C(CCc1ccccc1)n1c(=O)c(-c2ccccc2)nc2ccccc21 (stereo not given)	none (no result: APJ antag, CXCR6 inh, CCR6 antagonist, APJ agonist)
CCCC(=O)c1c(NC)cc(C)oc1=O	none
O=C(Nc1ccc(-c2nc3ccccc3o2)cc1)c1ccc(N2CCOCC2)c([N+](=O)[O-])c1	APJ agonist 29 | APJ ag confirm inactive
CCCCNc1c(-c2cccc(-c3ccc(OC)cc3)c2)nc2ccc(C)cn12	APJ agonist 52 | APJ ag confirm inactive
O=C(O)C1CCCCC1C(=O)NCCCc1ccccc1 (stereo not given)	none
COc1cccc(NC(=O)Nc2nc(-c3ccc(OC)c(OC)c3)cs2)c1	APJ agonist 19 | APJ ag confirm inactive
O=C(Oc1ccc[nH]c1=O)c1ccccc1	none (no result: APJ antag, CCR6 antagonist, APJ agonist)
